Drawing on ChEMBL document CHEMBL4613235, “A scaffold replacement approach towards new sirtuin 2 inhibitors” (Bioorg Med Chem, 2020), this text covers inhibition for 26 compounds.

Molecules are shown by their SMILES.

In assay [1] the target is T1, NAD-dependent protein deacetylase sirtuin-2 (Homo sapiens) (UniProt Q8IXJ6).
T1 sequence (whole entry): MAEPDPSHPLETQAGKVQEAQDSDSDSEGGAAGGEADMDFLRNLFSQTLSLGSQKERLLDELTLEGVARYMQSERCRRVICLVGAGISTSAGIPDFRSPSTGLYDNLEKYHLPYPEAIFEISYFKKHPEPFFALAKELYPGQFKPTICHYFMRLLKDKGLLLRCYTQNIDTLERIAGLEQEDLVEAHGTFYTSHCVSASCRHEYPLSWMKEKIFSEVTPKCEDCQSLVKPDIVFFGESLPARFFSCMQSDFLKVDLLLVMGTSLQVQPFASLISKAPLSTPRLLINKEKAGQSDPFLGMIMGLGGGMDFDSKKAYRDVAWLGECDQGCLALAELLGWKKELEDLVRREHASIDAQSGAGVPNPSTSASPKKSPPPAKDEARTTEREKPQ
In words: Inhibition of recombinant GST-tagged human SIRT2 expressed in Escherichia coli at 200 uM using FLUOR DE LYS SIRT2 as substrate preincubated with substrate for 5 mins followed by enzyme addition and measured after 1 hr in presence of NAD+ by fluorescence based assay relative to control. The essentials: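 Fluor de Lys assay using GST-SIRT2 produced in-house and acetylated peptide substrate KI179 at 0.7 Km, with NAD+ at 0.9 Km in SIRT assay buffer. Buffer, substrate, NAD+ and compound in DMSO were preincubated 5 min at room temp; enzyme started the 1 h, 37 °C reaction. Developer with nicotinamide was added for 45 min at 37 °C; fluorescence read at ex 370/em 460 nm. SD, n = 3.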

Assay [2] deals with T2, NAD-dependent protein deacetylase sirtuin-1 (Homo sapiens) (UniProt Q96EB6).
T2 sequence (whole entry): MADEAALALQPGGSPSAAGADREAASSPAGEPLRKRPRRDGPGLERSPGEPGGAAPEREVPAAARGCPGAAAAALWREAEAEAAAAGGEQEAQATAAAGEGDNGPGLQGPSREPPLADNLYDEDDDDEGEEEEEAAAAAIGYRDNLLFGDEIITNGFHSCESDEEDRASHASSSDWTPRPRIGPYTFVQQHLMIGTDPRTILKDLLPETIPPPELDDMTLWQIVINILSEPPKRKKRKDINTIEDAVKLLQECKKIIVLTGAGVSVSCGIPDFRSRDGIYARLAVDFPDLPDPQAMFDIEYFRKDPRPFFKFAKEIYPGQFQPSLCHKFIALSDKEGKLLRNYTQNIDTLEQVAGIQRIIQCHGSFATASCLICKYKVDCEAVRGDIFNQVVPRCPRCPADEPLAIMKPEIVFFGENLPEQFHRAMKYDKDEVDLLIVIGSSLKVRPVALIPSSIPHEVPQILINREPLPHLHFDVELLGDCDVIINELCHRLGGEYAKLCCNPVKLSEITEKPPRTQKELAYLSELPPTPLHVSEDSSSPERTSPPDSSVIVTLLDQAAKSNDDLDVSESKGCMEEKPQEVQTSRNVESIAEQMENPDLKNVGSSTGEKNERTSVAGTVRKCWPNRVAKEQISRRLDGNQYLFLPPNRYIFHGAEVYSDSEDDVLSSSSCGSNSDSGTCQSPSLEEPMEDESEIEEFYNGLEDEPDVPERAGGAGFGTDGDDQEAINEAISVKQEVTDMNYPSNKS
The experiment in a line: Inhibition of recombinant GST-tagged human SIRT1 at 200 uM using FLUOR DE LYS SIRT1 as substrate preincubated with substrate for 5 mins followed by enzyme addition and measured after 1 hr in presence of NAD+ by fluorescence based assay relative to control. In outline:
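Fluor de Lys assay using GST-SIRT1 produced in-house and acetylated peptide substrate KI177 at 0.7 Km, with NAD+ at 0.9 Km in SIRT assay buffer. Buffer, substrate, NAD+ and compound in DMSO were preincubated 5 min at room temp, then enzyme was added and run 1 h at 37 °C. Developer plus nicotinamide was added for 45 min at 37 °C. Read at ex 370/em 460 nm. SD, n = 3.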

The target of assay [3] is T3, NAD-dependent protein deacetylase sirtuin-3, mitochondrial (Homo sapiens) (UniProt Q9NTG7).
T3 sequence (whole entry): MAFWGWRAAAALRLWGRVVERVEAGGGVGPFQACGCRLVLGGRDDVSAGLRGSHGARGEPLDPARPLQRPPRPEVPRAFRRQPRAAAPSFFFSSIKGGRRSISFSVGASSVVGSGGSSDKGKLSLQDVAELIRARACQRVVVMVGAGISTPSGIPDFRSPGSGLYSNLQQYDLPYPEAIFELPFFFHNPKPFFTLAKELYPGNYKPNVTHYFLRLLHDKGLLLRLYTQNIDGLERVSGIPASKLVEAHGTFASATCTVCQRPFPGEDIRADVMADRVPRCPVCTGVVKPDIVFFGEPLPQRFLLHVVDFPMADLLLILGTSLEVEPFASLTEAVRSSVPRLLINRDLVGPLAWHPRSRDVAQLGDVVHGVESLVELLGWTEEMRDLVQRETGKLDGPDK
The experiment in a line: Inhibition of recombinant N-terminal His-tagged human sirtuin 3 (102 to 399 residues) expressed in Escherichia coli at 200 uM using fluor de lys SIRT2 as substrate preincubated with substrate for 5 mins followed by enzyme addition and measured after 1 hr in presence of NAD+ by fluorescence based assay relative to control. The essentials: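 Purchased recombinant His-SIRT3 was used with Fluor de Lys acetylated peptide substrate KI179 at 0.7 Km and NAD+ at 0.9 Km in SIRT assay buffer. Compound in DMSO was preincubated 5 min at room temp with buffer, substrate and NAD+; enzyme addition began the 1 h, 37 °C reaction. Developer with nicotinamide followed for 45 min at 37 °C; ex 370/em 460 nm read-out. SD, n = 3.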

As usually defined, the inhibition is the percentage by which the read-out fell short of the control. With `CCCCC1=Cc2ccccc2S(=O)(=O)N1`, the inhibition in assay [1] was 12%. For the compound `O=C1c2ccc(Br)cc2S(=O)(=O)N1CCc1ccccc1`, the results for the inhibition in assay [2], in assay [1] and in assay [3] were 3.8%, 4.7% and 1.6%, respectively. `CCCCCc1cc(=O)c2cc(Cl)cc(Br)c2[nH]1`: the inhibition in assay [1] was determined as 26%. Turning to `O=S1(=O)NC(CCc2ccccc2)=Cc2ccc(Br)cc21`, the inhibition in assay [1] worked out at 35%. For `O=c1ccc2cc(CCC3Nc4c(Br)cc(Br)cc4S(=O)(=O)N3)ccc2[nH]1` (centres undefined), the values for the inhibition in assay [2], in assay [1] and in assay [3] were 25%, 74% and 28%, respectively. The like results for `O=C1c2ccccc2S(=O)(=O)N1CCc1ccccc1` were, in that order, 14%, 34% and 14%. In the same order, the values of `O=c1cc(Cc2ccccc2)[nH]c2c(Br)cc(Cl)cc12` are 7.6%, 58% and 41%. `O=S1(=O)N=C(CCc2ccccc2)Nc2c(Br)cc(Br)cc21`: the inhibition in assay [1] turned out to be 15%. Consider `CCCCCC1Nc2c(Br)cc(Br)cc2S(=O)(=O)N1` (centres undefined), for which the inhibition in assay [2] was found to be 4.4%; in assay [1], 32%; in assay [3] it was 5.8%. `O=C1c2ccccc2S(=O)(=O)N1CCCc1cccnc1`: the inhibition in assay [2] stood at 17%; in assay [1] it was 12%; in assay [3], 14%. Take `O=S1(=O)NC(CCc2cccc(Br)c2)Nc2c(Br)cc(Br)cc21` (centres undefined): the inhibition in assay [2] came out at 9.7%; in assay [1], 59%; in assay [3], 9.9%. As for `O=c1cc(CCc2ccccc2)oc2c(Br)cc(Cl)cc12`, the inhibition in assay [1] was 75%.

For the compound `O=S1(=O)NC(CCc2ccccc2)=Cc2ccccc21`, the inhibition in assay [1] turned out to be 15%. Consider `CCCCCc1cc(=O)c2cc(Cl)cc(Br)c2o1`, for which the inhibition in assay [2] was 9.8%; in assay [3] it was 4.5%. Regarding `CCCCC1=Cc2ccc(Br)cc2S(=O)(=O)N1`, the inhibition in assay [1] turned out to be 29%. `O=C1c2ccc(Br)cc2S(=O)(=O)N1CCc1cccc([N+](=O)[O-])c1`: the inhibition in assay [1] was 6.2%.

Take `CCCCCN1C(=O)c2ccc(Br)cc2S1(=O)=O`: the inhibition in assay [1] is 6.9%. On to `O=C1c2ccc(Br)cc2S(=O)(=O)N1CCc1ccc(O)cc1`, for which the inhibition in assay [2] was 5.2%; in assay [1], 12%; in assay [3], 15%. The like results for `O=S1(=O)NC(CCc2ccccc2)Nc2c(Br)cc(Br)cc21` (centres undefined) were, in that order, 4.6%, 47% and 54%. In the case of `O=S1(=O)N=C(CCc2ccc(Br)cc2)Nc2c(Br)cc(Br)cc21`, the inhibition in assay [1] was 10%. Take `O=S1(=O)N=C(CCc2cccc(Br)c2)Nc2c(Br)cc(Br)cc21`: the inhibition in assay [2] was 0%; in assay [1], 24%; in assay [3], 3.2%.

For the compound `CCCCCN1C(=O)c2ccccc2S1(=O)=O`, the inhibition in assay [1] was found to be 34%.

On to `O=C1c2ccc(Br)cc2S(=O)(=O)N1CCc1cccc(Br)c1`, for which the inhibition in assay [1] is 15%. For the compound `CCOC(=O)CCCN1C(=O)c2ccccc2S1(=O)=O`, the results for the inhibition in assay [2], in assay [1] and in assay [3] were 8.7%, 13% and 7.2%, respectively.

`O=C1CCC(=O)N1CCN1C(=O)c2ccc(Br)cc2S1(=O)=O`: in assay [1], the inhibition worked out at 13%. Still for that read-out and setting: then `COC(=O)CCCCc1cc(=O)c2cc(Cl)cc(Br)c2[nH]1`, with 53%.
